Source: ChEMBL document CHEMBL4130485, “Inhibitors of Yellow Fever Virus replication based on 1,3,5-triphenyl-4,5-dihydropyrazole scaffold: Design, synthesis and antiviral evaluation” (Eur J Med Chem, 2017)

Columns and labels:
[1] = Cytotoxicity against African green monkey Vero 76 cells assessed as decrease in cell viability after 48 to 96 hrs by MTT assay; format: cell-based; details: chlorocebus sabaeus
Summary of the method: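 Vero 76 cells seeded at 5×10^5 cells/mL in D-MEM with 10% FBS and incubated with serial compound dilutions at 37 °C, 5% CO2. Viability read by MTT after 48–96 h. CC50 by linear regression versus untreated controls.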

[2] = tested on: Bovine viral diarrhea virus 1; experiment: Antiviral activity against Bovine viral diarrhea virus NADL ATCC VR 534 infected in bovine MDBK cells assessed as protection against virus-induced cytopathic effect after 3 to 4 days by MTT assay; format: functional, organism-based, Bovine viral diarrhea virus 1-NADL; details: Bovine viral diarrhea virus isolates and strains, ATCC VR 534, MDBK
Summary of the method: (§1)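 BHK-21 cells (MDBK for BVDV) seeded at 5×10^4 (BHK) or 3×10^4 (MDBK) cells/well and grown overnight to confluence. Infected at m.o.i. 0.01 in maintenance MEM-Earle with 0.5% inactivated FBS. Serial compound dilutions added 2 h later (final 100, 20, 4, 0.8 µM; DMSO ≤0.1%). Viability read by MTT after 3–4 days at 37 °C. EC50 obtained by linear regression against untreated controls; mean of three determinations.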

[3] = tested on: Human immunodeficiency virus 1; experiment: Antiviral activity against HIV1 3B infected in human MT4 cells assessed as protection against virus-induced cytopathic effect after 4 days by MTT assay; format: functional, organism-based; details: Human immunodeficiency virus 1, 3B, MT4, 96 h
Summary of the method: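 MT-4 cells (1×10^4/well) in RPMI with serial compound dilutions, infected with 100 CCID50 HIV-1 (m.o.i. 0.01). Viability read by MTT after 4 days at 37 °C. EC50 for 50% protection from cytopathicity obtained by linear regression versus untreated controls; mean of three determinations.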

[4] = tested on: Yellow fever virus; experiment: Potency index, ratio of azauridine EC50 to compound EC50 for Yellow fever virus 17D vaccine (Stamaril Pasteur J07B01); format: functional
[5] = Cytotoxicity against bovine MDBK cells assessed as decrease in cell viability after 72 hrs by MTT assay; format: cell-based, Bos taurus; details: cattle
Summary of the method: (§2)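 Uninfected MDBK (6×10^5 cells/mL, 10% horse serum) or BHK (1×10^6 cells/mL, 10% FBS) cells in MEM-Earle with serial compound dilutions at 37 °C, 5% CO2, run in parallel with the antiviral assays. Viability read by MTT after 72 h. CC50 by linear regression; mean of three determinations.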

[6] = Selectivity index, ratio of CC50 for golden hamster BHK21 cells to EC50 for Yellow fever virus 17D; format: toxicity; details: read-out: Ratio CC50/EC50
Summary of the method: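 Selectivity index calculated as BHK-21 CC50 divided by YFV EC50, both from MTT assays.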

[7] = Cytotoxicity against human MT4 cells assessed as decrease in cell viability after 96 hrs by MTT assay; format: cell-based
Summary of the method: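 Exponentially growing MT-4 cells seeded at 1×10^5 cells/mL in RPMI-1640 with 10% FBS and incubated with serial compound dilutions at 37 °C, 5% CO2. Viability read by MTT after 96 h. CC50 by linear regression versus untreated controls.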

[8] = tested on: Yellow fever virus; experiment: Antiviral activity against Yellow fever virus 17D vaccine (Stamaril Pasteur J07B01) infected in golden hamster BHK21 cells assessed as protection against virus-induced cytopathic effect after 3 to 4 days by MTT assay; format: functional, organism-based; details: BHK-21; summary of the method: as §1
[9] = tested on: Human alphaherpesvirus 1; experiment: Antiviral activity against Human herpesvirus 1 KOS ATCC VR 1493 infected in African green monkey Vero 76 cells assessed as protection against virus-induced cytopathic effect after 3 days by crystal violet staining-based plaque reduction assay; format: functional, organism-based; details: Human alphaherpesvirus 1, KOS, Vero 76, 72 h
[10] = Cytotoxicity against golden hamster BHK21 cells assessed as decrease in cell viability after 72 hrs by MTT assay; format: cell-based, Mesocricetus auratus, BHK-21; summary of the method: as §2
[11] = Antiviral activity against Human enterovirus B Faulkner ATCC VR 185 infected in African green monkey Vero 76 cells assessed as protection against virus-induced cytopathic effect after 3 days by crystal violet staining-based plaque reduction assay; format: functional, cell-based; details: Faulkner ATCC VR 185, Vero 76, 72 h
[12] = tested on: West Nile virus; experiment: Antiviral activity against West Nile virus clinical isolate infected in golden hamster BHK21 cells assessed as protection against virus-induced cytopathic effect after 3 to 4 days by MTT assay; format: functional, organism-based; details: BHK-21; summary of the method: as §1
[13] = tested on: Vaccinia virus; experiment: Antiviral activity against Vaccinia virus Lister ATCC VR 1549 infected in African green monkey Vero 76 cells assessed as protection against virus-induced cytopathic effect after 3 days by crystal violet staining-based plaque reduction assay; format: functional, organism-based; details: Orthopoxvirus vaccinia, ATCC VR 1549, Vero 76, 72 h
[14] = tested on: Enterovirus C; experiment: Antiviral activity against Enterovirus C Sabin […] infected in African green monkey Vero 76 cells assessed as protection against virus-induced cytopathic effect after 2 days by crystal violet staining-based plaque reduction assay; format: functional, organism-based; details: Vero 76, 48 h
[15] = tested on: Vesicular stomatitis Indiana virus; experiment: Antiviral activity against Vesicular stomatitis virus Indiana ATCC VR 158 infected in African green monkey Vero 76 cells assessed as protection against virus-induced cytopathic effect after 2 days by crystal violet staining-based plaque reduction assay; format: functional, organism-based; details: ATCC VR 158, Vero 76, 48 h
[16] = tested on: Human orthopneumovirus; experiment: Antiviral activity against Human respiratory syncytial virus A2 ATCC VR 1540 infected in African green monkey Vero 76 cells assessed as protection against virus-induced cytopathic effect after 5 days by crystal violet staining-based plaque reduction assay; format: functional, organism-based; details: ATCC VR 1540, Vero 76, 120 h
[17] = tested on: dengue virus type 2; experiment: Antiviral activity against Dengue virus type 2 clinical isolate infected in golden hamster BHK21 cells assessed as protection against virus-induced cytopathic effect after 3 to 4 days by MTT assay; format: functional, organism-based; details: BHK-21; summary of the method: as §1
[18] = tested on: Mammalian orthoreovirus 1; experiment: Antiviral activity against Reovirus 1 infected in golden hamster BHK21 cells assessed as protection against virus-induced cytopathic effect after 3 to 4 days by MTT assay; format: functional, organism-based; details: Mammalian orthoreovirus 1, BHK-21; summary of the method: as §1

Row | SMILES | CC50 [1] | EC50 [2] | EC50 [3] | Ratio EC50 [4] | CC50 at 72 h [5] | selectivity ratio [6] | CC50 at 96 h [7] | EC50 [8] | EC50 [9] | CC50 at 72 h [10] | EC50 [11] | EC50 [12] | EC50 [13] | EC50 [14] | EC50 [15] | EC50 [16] | EC50 [17] | EC50 [18]
1 | COc1c(C)c2c(c(O)c1C/C=C(\C)CCC(=O)O)C(=O)OC2 [MYCOPHENOLIC ACID] | 9 µM |  |  |  |  |  |  |  |  |  |  |  |  |  |  |  |  | 
2 | NS(=O)(=O)c1ccc(N2N=C(c3ccccc3)CC2c2ccc(F)cc2)cc1 (stereo unspecified) | 23 µM | > 18 µM | > 45 µM | 10 | 18 µM | 5 | 45 µM | 2.6 µM | > 23 µM | 12 to 13 µM | > 23 µM | > 13 µM | > 23 µM | > 23 µM | > 23 µM | > 23 µM | > 13 µM | > 12 µM
3 | NS(=O)(=O)c1ccc(N2N=C(c3ccc(Oc4ccccc4)cc3)CC2c2ccc(Cl)cc2)cc1 (stereo unspecified) | 88 µM | > 19 µM | > 9 µM | 10 | 19 µM | 4.2 | 9 µM | 1.9 µM | > 88 µM | 7 to 8 µM | > 88 µM | > 8 µM | > 88 µM | > 88 µM | > 88 µM | > 88 µM | > 8 µM | > 7 µM
4 | NS(=O)(=O)c1ccc(N2N=C(c3ccccc3)CC2c2ccccc2)cc1 (stereo unspecified) | 22 µM | > 16 µM | > 42 µM | 10 | 16 µM |  | 42 µM | > 15 µM | > 22 µM | 15 µM | > 22 µM |  | > 22 µM | > 22 µM | > 22 µM | > 22 µM |  | > 15 µM
5 | Cc1cccc(C2CC(c3ccccc3)=NN2c2ccc(S(N)(=O)=O)cc2)c1 (stereo unspecified) | 25 µM | > 23 µM | > 37 µM | 10 | 23 µM |  | 37 µM | > 25 µM | > 25 µM | 25 µM | > 25 µM |  | > 25 µM | > 25 µM | > 25 µM | > 25 µM |  | > 25 µM
6 | NS(=O)(=O)c1ccc(N2N=C(c3ccccc3)CC2c2ccc(Cl)cc2)cc1 (stereo unspecified) | 21 µM | > 11 µM | > 36 µM | 10 | 11 µM |  | 36 µM | > 32 µM | > 21 µM | 32 µM | > 21 µM |  | > 21 µM | > 21 µM | > 21 µM | > 21 µM |  | > 32 µM
7 | Nc1nc2c(ncn2COCCO)c(=O)[nH]1 [ACYCLOVIR] | > 100 µM |  |  |  |  |  |  |  | 1.8 µM |  |  |  |  |  |  |  |  | 
8 | NS(=O)(=O)c1ccc(N2N=C(c3ccccc3)CC2c2cccc(F)c2)cc1 (stereo unspecified) | 24 µM | > 20 µM | 13 µM | 10 | 20 µM |  | 44 µM | ≥ 15 µM | > 24 µM | 15 µM | > 24 µM |  | > 24 µM | > 24 µM | > 24 µM | > 24 µM |  | > 15 µM
9 | NS(=O)(=O)c1ccc(N2N=C(c3ccccc3)CC2c2ccccc2F)cc1 (stereo unspecified) | 28 µM | > 19 µM | > 42 µM | 10 | 19 µM |  | 42 µM | > 21 µM | > 28 µM | 21 µM | > 28 µM |  | > 28 µM | > 28 µM | > 28 µM | > 28 µM |  | > 21 µM
10 | C[C@@]1(O)[C@H](O)[C@@H](CO)O[C@H]1n1cnc2c(=O)[nH]c(N)nc21 [2'-B-METHYL-GUANOSINE] |  |  |  |  |  |  |  |  |  |  |  | 0.8 µM |  |  |  |  | 1.7 µM | 
